Experimental findings from ChEMBL document CHEMBL4028890, “A Positive Allosteric Modulator of the Serotonin 5-HT2C Receptor for Obesity” (J Med Chem, 2017) are described below.

Molecules are shown by their SMILES. The source made the active and inactive calls. No cut-off for these calls is given here.

Series [1] deals with Rattus norvegicus. The series can be described thus: Antiobesity activity in restricted food access Wistar rat model assessed as reduction in body weight at 2 mg/kg, ip administered 30 mins prior to food presentation measured after 4 hrs on every day for 7 days. The format is functional, organism-based. In short, it runs like this: (§1)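 Rats had food for 4 h/day. Once the feeding baseline was stable, compound (2 mg/kg ip) or vehicle was given 30 min before food presentation. Food and water intake read at the end of the 4 h period. Repeated on 7 consecutive days, with total intake and body weight tracked. Mean ± SEM, n ≥ 8.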

In series [2] the target is T1, 5-hydroxytryptamine receptor 2A (Homo sapiens, UniProt P28223). Kind of series: Positive allosteric modulation of human 5-HT2A receptor expressed in CHO-K1 cells assessed as potentiation of 5-HT-induced inositol monophosphate release at 10 uM after 20 mins by HTRF assay. The format is cell-based. Summed up: (§2)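 IP-One HTRF assay in CHO-K1 cells (human 5-HT2A, 5-HT2B) or HeLa-K1 cells (human 5-HT2C), seeded and grown 24 h at 37 °C. Test compound and/or 5-HT added in stimulation buffer, then 20 min at 37 °C before IP1 read-out. Data normalized to 5-HT maximal effect and fitted by nonlinear regression. Triplicates, mean ± SD.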
T1 sequence (P28223 whole entry): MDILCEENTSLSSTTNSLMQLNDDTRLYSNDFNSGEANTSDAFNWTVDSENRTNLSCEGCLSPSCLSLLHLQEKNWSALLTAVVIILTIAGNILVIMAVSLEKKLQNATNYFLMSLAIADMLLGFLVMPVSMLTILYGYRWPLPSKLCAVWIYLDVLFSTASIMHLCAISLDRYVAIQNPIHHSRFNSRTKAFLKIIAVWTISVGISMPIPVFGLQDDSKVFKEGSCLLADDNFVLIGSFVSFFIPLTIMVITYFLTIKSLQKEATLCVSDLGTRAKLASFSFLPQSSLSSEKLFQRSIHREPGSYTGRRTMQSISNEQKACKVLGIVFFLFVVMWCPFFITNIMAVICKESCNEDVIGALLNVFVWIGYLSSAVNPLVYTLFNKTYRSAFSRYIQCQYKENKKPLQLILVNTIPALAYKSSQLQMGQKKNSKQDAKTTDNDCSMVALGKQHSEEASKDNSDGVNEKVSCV
In general terms: TR-FRET usually uses a lanthanide donor and a delayed reading to cut background.

For series [3], the system named is Rattus norvegicus. The series can be described thus: Antiobesity activity in Wistar rat assessed as reduction in food intake at 1 mg/kg, ip after 4 hrs in presence of 5-HT2C antagonist SB-242084. The format is functional, organism-based. In short, it runs like this: (§3)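 Male Wistar rats, 200−250 g, 10−12 weeks, food-deprived 16 h before refeeding. Test compound given ip in sterile saline. Sertraline, ketanserin (2 mg/kg) or 5-HT2C antagonist (3 mg/kg) was given ip 30 min before the test compound. Food and water intake measured 30, 60, 120 and 240 min after food presentation. Mean ± SEM, at least 8 rats per group.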

Series [4] addresses T1, 5-hydroxytryptamine receptor 2A. The series can be described thus: Intrinsic agonist activity at human 5-HT2A receptor expressed in CHO-K1 cells assessed as induction of inositol monophosphate release at 10 uM after 20 mins by HTRF assay. It counts as cell-based. Summed up:
as §2

The target of series [5] is T2, 5-hydroxytryptamine receptor 2C (Homo sapiens) (UniProt P28335).
T2 sequence (whole entry): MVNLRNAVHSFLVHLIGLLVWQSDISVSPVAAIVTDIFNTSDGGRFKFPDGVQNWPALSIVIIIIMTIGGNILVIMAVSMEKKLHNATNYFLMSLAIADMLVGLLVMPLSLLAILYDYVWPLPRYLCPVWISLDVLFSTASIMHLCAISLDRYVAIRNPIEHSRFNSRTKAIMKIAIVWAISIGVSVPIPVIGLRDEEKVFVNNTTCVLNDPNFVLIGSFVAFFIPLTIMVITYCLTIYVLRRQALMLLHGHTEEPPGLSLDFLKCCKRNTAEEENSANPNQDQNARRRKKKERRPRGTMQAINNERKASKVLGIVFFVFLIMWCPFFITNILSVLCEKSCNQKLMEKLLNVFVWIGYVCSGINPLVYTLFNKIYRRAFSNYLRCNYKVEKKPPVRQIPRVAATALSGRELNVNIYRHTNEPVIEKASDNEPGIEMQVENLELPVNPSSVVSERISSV
Kind of series: Displacement of [3H]-LSD from human 5-HT2C receptor expressed in human HeLa-K1 cell membranes at 10 uM after 60 mins relative to control. In short, it runs like this: (§4)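 Membranes from 5-HT2C-HeLa cells with test compound (10 μM) in 50 mM Tris-HCl pH 7.4. Radioligands: [3H]mesulergine 4 nM, [3H]LSD 2 nM (15 μg protein each), [3H]clozapine 15 nM (20 μg), 60 min at 27 °C. [3H]5-HT 2 nM (60 μg), 180 min at 4 °C. Nonspecific binding with 10 μM mianserin. Filtered and washed, then counted. Triplicates, mean ± SD.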

Series [6] deals with T2, 5-hydroxytryptamine receptor 2C (Homo sapiens). The series can be described thus: Positive allosteric modulation of human 5-HT2C receptor expressed in human HeLa-K1 cells assessed as potentiation of 5-HT-induced inositol monophosphate release at 1 uM after 20 mins by HTRF assay relative to control. It counts as functional, cell-based.
Series [7] has the same target. The series can be described thus: Displacement of [3H]-5-HT from human 5-HT2C receptor expressed in human HeLa-K1 cell membranes at 10 uM after 180 mins relative to control. Summed up:
as §4
(In general: Displacement assays read how much labelled ligand stays bound in the presence of the test substance.)

For series [8] the target is unchanged. Kind of series: Positive allosteric modulation of human 5-HT2C receptor expressed in human HeLa-K1 cells assessed as potentiation of 5-HT-induced inositol monophosphate release at 10 uM after 20 mins by HTRF assay relative to control. It counts as functional, cell-based. In short, it runs like this: as §2
In series [9] the test system is Rattus norvegicus. Kind of series: Toxicity in Wistar rat assessed as induction of malaise at 2 mg/kg, ip measured 30 mins for 2 days by conditioned taste aversion test. The format is organism-based. The conditions noted are these: in vivo. Summed up: (§5)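 Rats water-deprived 24 h, then trained to drink from a graded bottle in 30 min sessions for 4 days. On day 5, 0.1% saccharin replaced water, and 30 min later rats got ip vehicle, compound (2 mg/kg) or LiCl (0.4 M, 7.5 mL/kg). Water intake was recorded over 30 min on the next 2 days, then a water or saccharin choice was measured.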

For series [10], the system named is Rattus norvegicus. The series can be described thus: Toxicity in Wistar rat assessed as induction of hypolocomotion at 0.5 to 2 mg/kg, ip after 30 mins by elevated plus maze test. It counts as organism-based. The conditions noted are these: in vivo, 0.5 h. In short, it runs like this: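 Maze-naive rats handled for 7 days. Placed in the centre facing an open arm 30 min after ip dosing. Open-arm entries and % time in open arms scored over 5 min. No retesting.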

In series [11] the target is T2, 5-hydroxytryptamine receptor 2C (Homo sapiens). Kind of series: Intrinsic agonist activity at human 5-HT2C receptor expressed in human HeLa-K1 cells assessed as induction of inositol monophosphate release after 20 mins by HTRF assay. It counts as functional, cell-based. Summed up: as §2
The test system of series [12] is Rattus norvegicus. Kind of series: Antiobesity activity in restricted food access Wistar rat model assessed as reduction in food intake at 2 mg/kg, ip administered 30 mins prior to food presentation measured after 4 hrs on every day for 7 days. The format is functional, organism-based. In short, it runs like this:
as §1

Series [13] has as its system Rattus norvegicus. Kind of series: Antiobesity activity in Wistar rat assessed as reduction in food intake at 2 mg/kg, ip after 4 hrs. The format is functional, organism-based. Summed up:
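Male Wistar rats, 200−250 g, aged 10−12 weeks, food-deprived 16 h before refeeding. Compound given ip in sterile saline; food and water intake measured at 30, 60, 120 and 240 min after food presentation. Where used, antagonist (3 mg/kg, ip) or other pretreatments were injected 30 min before the compound. Mean ± SEM, at least eight rats per group.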

The test system of series [14] is Rattus norvegicus. The series can be described thus: In vivo positive allosteric modulation of serotonin-induced feeding suppression in Wistar rat at 0.5 mg/kg, ip after 4 hrs in presence of 2 mg/kg selective serotonin reuptake inhibitor sertraline. The format is functional, organism-based. Summed up: as §3
Series [15] concerns Rattus norvegicus. Kind of series: Antiobesity activity in Wistar rat assessed as reduction in food intake at 2 mg/kg, ip after 4 hrs in presence of 5-HT2A antagonist ketanserin. It counts as functional, organism-based. In short, it runs like this:
as §3

In series [16] the test system is Rattus norvegicus. Kind of series: Antiobesity activity in continuous food access Wistar rat model assessed as reduction in food intake at 2 mg/kg, ip administered daily for 7 days. It counts as functional, organism-based. In short, it runs like this:
(§6)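 Wistar rats made obese on 60% fat diet (5.24 kcal/g) for 8 weeks. Free-feeding rats got a daily ip injection of compound (2 mg/kg) or vehicle for 7 days. Daily chow intake (kcal/kg body weight) and body weight gain (g) recorded. Mean ± SEM, n ≥ 8 per group.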

The subject of series [17] is Rattus norvegicus. The series can be described thus: Antiobesity activity in continuous food access Wistar rat model assessed as reduction in body weight at 2 mg/kg, ip administered daily for 7 days. It counts as functional, organism-based. In short, it runs like this: as §6
The target of series [18] is T3, 5-hydroxytryptamine receptor 2B (Homo sapiens, UniProt P41595). Kind of series: Positive allosteric modulation of human 5-HT2B receptor expressed in CHO-K1 cells assessed as potentiation of 5-HT-induced inositol monophosphate release at 10 uM after 20 mins by HTRF assay. The format is cell-based. In short, it runs like this: as §2
T3 sequence (P41595 whole entry): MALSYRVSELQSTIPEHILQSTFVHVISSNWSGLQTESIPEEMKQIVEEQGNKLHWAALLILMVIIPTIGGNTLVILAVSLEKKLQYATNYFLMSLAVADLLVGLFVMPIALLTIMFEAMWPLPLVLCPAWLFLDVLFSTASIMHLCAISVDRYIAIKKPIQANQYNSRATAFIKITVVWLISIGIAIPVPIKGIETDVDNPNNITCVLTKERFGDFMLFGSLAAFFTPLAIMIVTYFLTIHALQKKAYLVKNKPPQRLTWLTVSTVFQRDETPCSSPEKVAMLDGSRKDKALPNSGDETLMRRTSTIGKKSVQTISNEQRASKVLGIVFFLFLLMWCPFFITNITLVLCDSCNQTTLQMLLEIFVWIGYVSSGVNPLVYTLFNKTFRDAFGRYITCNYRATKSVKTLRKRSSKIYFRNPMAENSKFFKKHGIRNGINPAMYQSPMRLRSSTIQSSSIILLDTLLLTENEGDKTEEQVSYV
Series [19] addresses T3, 5-hydroxytryptamine receptor 2B. Kind of series: Intrinsic agonist activity at human 5-HT2B receptor expressed in CHO-K1 cells assessed as induction of inositol monophosphate release at 10 uM after 20 mins by HTRF assay. It counts as cell-based. In short, it runs like this: as §2
Series [20] has as its system Rattus norvegicus. The series can be described thus: Antiobesity activity in Wistar rat assessed as reduction in food intake at 10 mg/kg, ip after 4 hrs relative to control. More on the design: scale not given: the % may be the effect or the level left. It counts as functional. In short, it runs like this: as §3
Series [21] has as its target T2, 5-hydroxytryptamine receptor 2C (Homo sapiens). Kind of series: Displacement of [3H]-LSD from human 5-HT2C receptor expressed in human HeLa-K1 cell membranes at 1 uM after 60 mins relative to control.
For series [22] the target is unchanged. Kind of series: Displacement of [3H]-clozapine from human 5-HT2C receptor expressed in human HeLa-K1 cell membranes at 10 uM after 60 mins relative to control. Summed up:
as §4

The target is the same in series [23]. The series can be described thus: Displacement of [3H]-mesulergine from human 5-HT2C receptor expressed in human HeLa-K1 cell membranes at 10 uM after 60 mins relative to control. In short, it runs like this: as §4
The nature of series [24]: Ratio of drug level in brain to plasma in Wistar rat at 10 mg/kg, ip measured up to 6 hrs. The format is ADME, organism-based. The conditions noted are these: read-out: BPR.
Series [25] addresses T2, 5-hydroxytryptamine receptor 2C (Homo sapiens). Kind of series: (§7) Positive allosteric modulation of human 5-HT2C receptor expressed in human HeLa-K1 cells assessed as potentiation of 5-HT-induced inositol monophosphate release after 20 mins by HTRF assay. The format is functional, cell-based. Summed up: as §2
Series [26] addresses T4, 5-hydroxytryptamine receptor 2C (Homo sapiens, UniProt P28335).
T4 sequence (P28335 whole entry): T2 sequence (whole entry)
The series is described as §7. The format is functional, cell-based. Summed up:
as §2

The test system of series [27] is Rattus norvegicus. Kind of series: In vivo positive allosteric modulation of serotonin-induced feeding suppression in Wistar rat at 2 mg/kg, ip after 4 hrs in presence of 5 mg/kg selective serotonin reuptake inhibitor sertraline. It counts as functional, organism-based. Summed up: as §3
Series [28] deals with Rattus norvegicus. Kind of series: Toxicity in Wistar rat assessed as induction of hypolocomotion at 2 mg/kg, ip after 30 mins by open field test. The format is organism-based. The conditions noted are these: in vivo, 0.5 h. In short, it runs like this: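 Rats handled for 7 days before testing. Tested 30 min after ip dosing (2 mg/kg), placed in the centre of the open field. Distance walked was recorded automatically over 10 min. No retesting.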

Series [29] is filed under the species Rattus norvegicus. The series can be described thus: Toxicity in Wistar rat assessed as induction of malaise at 0.4 M measured 30 mins for 2 days by conditioned taste aversion test. The conditions noted are these: in vivo, 0.5 h. Summed up: as §5

Broadly, the inhibition is the change of the read-out against control, counted positive when it falls. As usually defined, the EC50 is the concentration that produces a half-maximal response. On to `c1ccc(Cn2cc(CNc3cccnc3)c3ccccc32)cc1`, for which the outcome in series [1], in series [3], in series [12], in series [13], in series [14] and in [15] was Active. Further, the outcome in [16], in [17] and in series [27] was Active. The Activity result in series [2] was “Not Active”; in [4] it was “Not Active”; in series [6] it was 28%; in series [8], 35%; in [9], “Non-Toxic”; in [10], “Toxic”. In addition, the Activity entry was “Not Active” in series [18]; “Not Active” in series [19]; 50% in series [20]; “Dose-dependent effect” in [25]; “Toxic” in series [28]. Also, the inhibition came to 67% in [5]; 37% in [7]; 21% in [21]; 36% in series [22]; 26% in series [23]. For the same compound, the result in series [11] was inactive. In series [24], the Kp at 6 h was 3.8. Moreover, the EC50 in [26] is 16 nM.
Take `[Cl-].[Li+]` [CHLOROLITHIUM]: in series [29], the Activity result was “Toxic”.
